These results are taken from ChEMBL document CHEMBL1137968, “Carbazates as potent inhibitors of hormone-sensitive lipase” (Bioorg Med Chem Lett, 2004).

The structures appear in SMILES notation. pIC50: −log10 of the molar value.

Test [1] deals with T1, Hormone-sensitive lipase (Homo sapiens) (UniProt Q05469).
T1 sequence (whole entry): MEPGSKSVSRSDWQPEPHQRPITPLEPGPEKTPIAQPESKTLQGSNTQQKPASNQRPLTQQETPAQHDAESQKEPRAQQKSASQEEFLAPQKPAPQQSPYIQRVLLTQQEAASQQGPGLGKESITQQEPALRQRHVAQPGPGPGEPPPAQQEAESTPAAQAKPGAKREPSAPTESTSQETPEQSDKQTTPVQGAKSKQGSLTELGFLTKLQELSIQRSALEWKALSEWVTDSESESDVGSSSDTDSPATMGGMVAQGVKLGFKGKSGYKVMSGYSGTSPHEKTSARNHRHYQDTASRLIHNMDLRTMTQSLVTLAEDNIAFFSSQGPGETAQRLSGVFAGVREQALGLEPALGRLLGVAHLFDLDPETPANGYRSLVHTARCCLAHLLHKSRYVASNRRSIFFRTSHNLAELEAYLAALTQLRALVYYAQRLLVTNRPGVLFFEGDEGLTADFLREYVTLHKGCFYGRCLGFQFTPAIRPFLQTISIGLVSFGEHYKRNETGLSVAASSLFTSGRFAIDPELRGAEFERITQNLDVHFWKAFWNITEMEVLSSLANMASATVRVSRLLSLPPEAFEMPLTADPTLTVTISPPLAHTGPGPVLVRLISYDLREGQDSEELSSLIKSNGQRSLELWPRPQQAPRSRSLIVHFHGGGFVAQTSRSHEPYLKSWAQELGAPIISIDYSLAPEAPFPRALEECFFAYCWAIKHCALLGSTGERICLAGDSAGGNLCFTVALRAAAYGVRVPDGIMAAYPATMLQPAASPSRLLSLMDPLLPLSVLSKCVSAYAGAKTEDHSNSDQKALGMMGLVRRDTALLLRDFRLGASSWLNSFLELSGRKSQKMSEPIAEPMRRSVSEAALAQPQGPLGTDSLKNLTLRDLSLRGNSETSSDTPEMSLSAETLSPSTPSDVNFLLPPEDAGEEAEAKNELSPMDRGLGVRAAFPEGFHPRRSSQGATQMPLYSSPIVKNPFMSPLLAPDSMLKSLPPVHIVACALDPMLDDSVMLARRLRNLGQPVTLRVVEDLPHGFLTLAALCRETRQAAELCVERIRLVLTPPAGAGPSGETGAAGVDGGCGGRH
Description: Inhibition of recombinant human hormone sensitive lipase (HSL). On the set-up: concentration or dose not given beside the values. The note with it: concentration not given here. The method, boiled down: (§1)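 Purified recombinant human HSL (specific activity 2.6 U/mg protein) with triolein substrate. Activity measured at 37 °C as ³H-oleic acid release over time from a ³H-trioleoylglycerol emulsion stabilized with phospholipids. Bovine serum albumin served as fatty acid acceptor.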

Another test concerns the target T2, Hormone-sensitive lipase (Homo sapiens, UniProt Q05469).
T2 sequence (Q05469 whole entry): T1 sequence (whole entry)
Description: Inhibition of human recombinant hormone sensitive lipase. In a few lines:
as §1

Take `CC(=O)Nc1ccc(OC(=O)NN2CCOCC2)cc1`: in test [1], the inhibition amounted to 20%.

As for `COc1ccc(OC(=O)NN2CCc3ccccc3C2)cc1`, the inhibition in test [1] amounted to 97%.

On to `O=C(NN1CCCCC1)Oc1ccc(Cl)cc1`, for which the inhibition in test [1] is 99%.

Consider `O=C(NN1CCc2ccccc2C1)Oc1c(Cl)cccc1Cl`, for which, in test [1], the inhibition worked out at 3%.

As to `CCOC(=O)NN1CCc2ccccc2C1`, the inhibition in test [1] amounted to 9%.

`CC1Cc2ccccc2CN1NC(=O)Oc1ccc(Cl)cc1` (stereo unspecified): the pIC50 at Hormone-sensitive lipase is 7.46. Moreover, the inhibition in test [1] was 99%.

In the case of `O=C(NN1CCOCC1)Oc1ccc(NC(=O)C2CCCCC2)cc1`, the pIC50 on Hormone-sensitive lipase is 8.00. The inhibition in test [1] was determined as 99%.

For `O=C(NN1CCc2ccccc2C1)Oc1ccc(Cc2ccccc2)cc1`, the pIC50 at Hormone-sensitive lipase was 7.01. The inhibition in test [1] came out at 97%.

For `CC(=O)Nc1ccc(OC(=O)NN2CCc3ccccc3C2)cc1`, the inhibition in test [1] was 7%.

Regarding `O=C(NN1CCOCC1)Oc1ccc(Cl)cc1`, the negative-log IC50 (pIC50) on Hormone-sensitive lipase was 6.74. Moreover, the inhibition in test [1] turned out to be 99%.

As to `O=C(NN1CCc2ccccc2C1)OCc1ccccc1`, the inhibition in test [1] came out at 4%.

With `COc1ccccc1OC(=O)NN1CCc2ccccc2C1`, the inhibition in test [1] turned out to be 76%.

As for `COC(=O)Cc1ccc(OC(=O)NN2CCOCC2)cc1`, on Hormone-sensitive lipase, the pIC50 is 6.15. The inhibition in test [1] worked out at 95%.

Turning to `CC(C)(C)OC(=O)Nc1ccc(OC(=O)NN2CCc3ccccc3C2)cc1`, the inhibition in test [1] was 98%.

`O=C(NN1CCc2ccccc2C1)Oc1ccccc1`: the pIC50 at Hormone-sensitive lipase is 6.69.

With `O=C(NN1CCc2ccccc2C1)Oc1ccc(Cl)cc1`, in test [1], the inhibition was found to be 98%.

Turning to `CN(C(=O)Oc1ccc(Cl)cc1)N1CCc2ccccc2C1`, the inhibition in test [1] was 2%.

Consider `O=C(Cc1ccc(OC(=O)NN2CCOCC2)cc1)OCc1ccccc1`, for which the negative logarithm of the IC50 (pIC50) at Hormone-sensitive lipase was 8.30. In addition, the inhibition in test [1] turned out to be 100%.

For the compound `CC(C)(C)C1CCC(C(=O)Nc2ccc(OC(=O)NN3CCOCC3)cc2)CC1` (stereo unspecified), the negative logarithm of the IC50 (pIC50) at Hormone-sensitive lipase is 9.00. In test [1], the inhibition came to 100%.

For the compound `O=C(NN1CCCC1)Oc1ccc(Cl)cc1`, the negative-log IC50 (pIC50) on Hormone-sensitive lipase is 7.62. For the same compound, the inhibition in test [1] stood at 100%.

As to `CC(C)(C)OC(=O)NN1CCc2ccccc2C1`, the inhibition in test [1] is 8%.

As for `CN1CCN(NC(=O)Oc2ccc(Cl)cc2)CC1`, at Hormone-sensitive lipase, the pIC50 was 6.29. Moreover, the inhibition in test [1] worked out at 98%.

As to `CCCC(=O)Nc1ccc(OC(=O)NN2CCOCC2)cc1`, at Hormone-sensitive lipase, the pIC50 was 5.49. Further, the inhibition in test [1] was 84%.

For `CC(C)(C)CC(=O)Nc1ccc(OC(=O)NN2CCOCC2)cc1`, the pIC50 at Hormone-sensitive lipase is 7.33. For the same compound, the inhibition in test [1] is 99%.

Consider `CCOC(=O)Cc1ccc(OC(=O)NN2CCOCC2)cc1`, for which the pIC50 at Hormone-sensitive lipase is 6.86. In addition, the inhibition in test [1] is 99%.

Regarding `COC(=O)c1ccc(OC(=O)NN2CCc3ccccc3C2)cc1`, the inhibition in test [1] was found to be 57%.

In the case of `O=C(NN1CCc2ccccc2C1)Oc1ccc(C(=O)c2ccccc2)cc1`, the inhibition in test [1] is 21%.

With `CC1c2ccccc2CCN1NC(=O)Oc1ccc(Cl)cc1` (stereo unspecified), on Hormone-sensitive lipase, the pIC50 was 7.49. In addition, the inhibition in test [1] worked out at 91%.
